Source: ChEMBL document CHEMBL3861961, “Effects of Functional Groups and Sugar Composition of Quercetin Derivatives on Their Radical Scavenging Properties” (J Nat Prod, 2016)
Activity calls are given as the source filed them. The rule behind the calls is not given here.

How the values were obtained:
[1] = Antioxidant activity assessed as DPPH free radical scavenging activity at 5 uM after 15 to 60 mins in presence of CuSO4.5H2O; assay type: functional
How it was run: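 Samples (0.2 mM in MeOH) mixed 1:1 by volume with CuSO4·5H2O (0.4 mM in MeOH), held 1.5 h at room temperature. DPPH step: 74 μM DPPH final in H2O/MeOH (5/3), sample 5 μM final. Mixture left standing, then absorbance read at 545 nm after 15, 30 and 60 min. Wells without compound were negative controls. At least triplicate.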

[2] = Antioxidant activity assessed as DPPH free radical scavenging activity by measuring remaining DPPH at 5 uM after 15 to 60 mins relative to trolox; assay type: functional
How it was run: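 DPPH 74 μM final in H2O/MeOH (5/3), mixed vigorously with sample (0.1 mM stock in MeOH; 5 μM final) and left standing. Absorbance at 545 nm read at 15, 30 and 60 min. Wells without compound served as negative controls. At least three replicates per compound and control.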

[3] = Antioxidant activity assessed as DPPH free radical scavenging activity by measuring decrease in signal intensity at 0.015 mmol measured after 30 mins in presence of 3-Omethylquercetin by 13C-NMR spectroscopy

Row | SMILES | Activity [1] | Activity [2] | Activity [3]
1 | O=c1c(O)c(-c2ccc(O)c(O)c2)oc2cc(O)cc(O)c12 | Active | < 70% | 
2 | COc1cc(O)cc2oc(-c3ccc(O)c(O)c3)c(O)c(=O)c12 | Active | < 70% | 
3 | COc1cc(O)cc2oc(-c3ccc(O)c(O)c3)c(O[C@@H]3O[C@H](CO)[C@@H](O)[C@H](O)[C@H]3O)c(=O)c12 | Active | < 70% | 
4 | O=C(O[C@H]1[C@H](Oc2c(-c3ccc(O)c(O)c3)oc3cc(O)cc(O)c3c2=O)O[C@H](CO)[C@@H](O)[C@@H]1OC(=O)c1cc(O)c(O)c(O)c1)c1cc(O)c(O)c(O)c1 | < 35% |  | 
5 | COc1cc(-c2oc3cc(O)cc(O)c3c(=O)c2O)ccc1O | Active |  | 
6 | COc1cc(-c2oc3cc(O)cc(O)c3c(=O)c2O[C@@H]2O[C@H](CO)[C@@H](O)[C@H](O)[C@H]2O)ccc1O | Active |  | 
7 | O=C(O[C@@H]1[C@@H](O)[C@H](Oc2c(-c3ccc(O)c(O)c3)oc3cc(O)cc(O)c3c2=O)O[C@H](CO)[C@H]1O)c1cc(O)c(O)c(O)c1 | < 35% |  | 
8 | O=C(O[C@H]1[C@H](O)[C@@H](O)[C@H](Oc2c(-c3ccc(O)c(O)c3)oc3cc(O)cc(O)c3c2=O)O[C@@H]1CO)c1cc(O)c(O)c(O)c1 | < 35% |  | 
9 | COc1cc(O)cc2oc(-c3ccc(O)c(O)c3)c(O[C@@H]3O[C@H](CO)[C@H](O)[C@H](O)[C@H]3O)c(=O)c12 | Active | < 70% | 
10 | COC(=O)c1cc(O)c(O)c(O)c1 |  |  | Active
11 | COc1c(-c2ccc(O)c(O)c2)oc2cc(O)cc(O)c2c1=O | Active | < 70% | 
12 | COc1cc(-c2oc3cc(O)cc(O)c3c(=O)c2O[C@@H]2O[C@H](CO)[C@H](O)[C@H](O)[C@H]2O)ccc1O | Active |  | 
13 | O=c1c(O[C@@H]2O[C@H](CO)[C@@H](O)[C@H](O)[C@H]2O)c(-c2ccc(O)c(O)c2)oc2cc(O)cc(O)c12 | Active | < 70% | 
14 | O=c1c(O[C@@H]2O[C@H](CO)[C@H](O)[C@H](O)[C@H]2O)c(-c2ccc(O)c(O)c2)oc2cc(O)cc(O)c12 | Active | < 70% | 
15 | O=C(O[C@H]1[C@H](Oc2c(-c3ccc(O)c(O)c3)oc3cc(O)cc(O)c3c2=O)O[C@H](CO)[C@@H](O)[C@@H]1O)c1cc(O)c(O)c(O)c1 | < 35% |  | 
16 | O=C(OC[C@H]1O[C@@H](Oc2c(-c3ccc(O)c(O)c3)oc3cc(O)cc(O)c3c2=O)[C@H](O)[C@@H](O)[C@@H]1O)c1cc(O)c(O)c(O)c1 | < 35% |  | 
17 | COc1ccc(-c2oc3cc(O)cc(O)c3c(=O)c2O)cc1O | Active |  | 
